ChEMBL document CHEMBL4004850, “Rational design of reversible inhibitors for trehalose 6-phosphate phosphatases” (Eur J Med Chem, 2017)

Experiments:
[1] = Inhibition of Salmonella typhimurium T6PP using T6P as substrate by Lineweaver-Burk plot analysis; parameters: species or system Salmonella enterica subsp. enterica serovar Typhimurium
Method in brief: (§1)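 Continuous phosphate-release assay (EnzChek, MESG/purine nucleoside phosphorylase) at 25 °C. Initial velocities of T6P hydrolysis by T6PP were taken at varied T6P with inhibitor at 0, Ki and 2×Ki. Km and Vmax come from double-reciprocal plots.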

[2] = Inhibition of Ascaris suum T6PP using T6P as substrate by Lineweaver-Burk plot analysis
Shigella boydii [3] = assay: Inhibition of Shigella boydii T6PP assessed as Km for substrate using T6P as substrate by Lineweaver-Burk plot analysis; method in brief: as §1
Ascaris suum [4] = assay: Inhibition of Ascaris suum T6PP assessed as Vmax for substrate using T6P as substrate by Lineweaver-Burk plot analysis; method in brief: as §1
Ascaris suum [5] = assay: Inhibition of Ascaris suum T6PP assessed as Km for substrate using T6P as substrate by Lineweaver-Burk plot analysis; method in brief: as §1
[6] = system: Salmonella enterica subsp. enterica serovar Typhimurium; assay: Inhibition of Salmonella typhimurium T6PP assessed as Km for substrate using T6P as substrate by Lineweaver-Burk plot analysis; method in brief: as §1
Shigella boydii [7] = assay: Inhibition of Shigella boydii T6PP assessed as Vmax for substrate using T6P as substrate by Lineweaver-Burk plot analysis; method in brief: as §1
Escherichia coli = settings: 200 uM
[8] = system: Salmonella enterica subsp. enterica serovar Typhimurium; assay: Inhibition of Salmonella typhimurium T6PP assessed as Vmax for substrate using T6P as substrate by Lineweaver-Burk plot analysis; method in brief: as §1
[9] = system: Bacteroides thetaiotaomicron; settings: 200 uM
Trehalose-phosphatase [10] = biological target: T1, Trehalose-phosphatase (Brugia malayi, UniProt A8NS89); assay: Competitive inhibition of Brugia malayi T6PP using T6P as substrate by Lineweaver-Burk plot analysis; method in brief: as §1
T1 sequence (A8NS89 whole entry): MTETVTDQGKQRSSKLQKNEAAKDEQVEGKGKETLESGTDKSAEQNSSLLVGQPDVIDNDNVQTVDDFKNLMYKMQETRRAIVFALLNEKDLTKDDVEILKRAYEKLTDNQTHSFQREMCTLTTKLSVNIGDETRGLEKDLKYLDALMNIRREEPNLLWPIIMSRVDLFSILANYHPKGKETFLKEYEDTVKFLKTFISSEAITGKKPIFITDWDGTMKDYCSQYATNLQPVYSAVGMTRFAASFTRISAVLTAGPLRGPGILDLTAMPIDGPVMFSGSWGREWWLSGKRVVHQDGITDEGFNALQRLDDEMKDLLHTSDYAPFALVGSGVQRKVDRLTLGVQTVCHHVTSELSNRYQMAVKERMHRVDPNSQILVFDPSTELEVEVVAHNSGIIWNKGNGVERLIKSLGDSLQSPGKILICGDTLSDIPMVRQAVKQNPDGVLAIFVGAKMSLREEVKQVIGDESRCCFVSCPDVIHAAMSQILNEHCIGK

[11] = Inhibition of Shigella boydii T6PP using T6P as substrate by Lineweaver-Burk plot analysis; method in brief: as §1
Ascaris suum [12] = assay: Inhibition of Ascaris suum T6PP using T6P as substrate assessed as fraction of enzyme unbound with compound by measuring ratio of initial velocities of T6P substrate hydrolysis in presence and absence of compound at 1 mM after 5 mins by BioMol green dye based HTS assay
Method in brief: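 T6P is at half saturation ([T6P] = Km), with and without 1 mM inhibitor, at 25 °C. Released phosphate is detected with dye (30 min incubation) by A625. The reported value is V_I/V, the initial-velocity ratio.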

Ascaris suum [13] = assay: Activity at Ascaris suum T6PP
[14] = system: Salmonella enterica subsp. enterica serovar Typhimurium; assay: Activity at Salmonella typhimurium T6PP
[15] = system: Mycobacterium tuberculosis; assay: Activity at Mycobacterium tuberculosis T6PP
[16] = biological target: T2, Trehalose-phosphatase (Brugia malayi) (UniProt A8NS89); assay: Inhibition of Brugia malayi T6PP using T6P as substrate assessed as fraction of enzyme unbound with compound by measuring ratio of initial velocities of T6P substrate hydrolysis in presence and absence of compound at 1 mM […] by BioMol green dye based HTS assay
T2 sequence (whole entry): T1 sequence (A8NS89 whole entry)

Shigella boydii [17] = assay: Inhibition of Shigella boydii T6PP using T6P as substrate assessed as fraction of enzyme unbound with compound by measuring ratio of initial velocities of T6P substrate hydrolysis in presence and absence of compound at 1 mM after 5 mins by BioMol green dye based HTS assay
Method in brief: (§2)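 Freshly purified St-T6PP or Sb-T6PP (5–25 nM) in 50 mM Hepes pH 7.5, 25 mM NaCl, 2 mM MgCl₂, 5% glycerol at 25 °C. T6P at half saturation (Km) for each enzyme. Hydrolysis rate was compared with and without 1 mM inhibitor; phosphate read at 625 nm after 30 min incubation. The ratio VI/V gives the fraction of enzyme not inhibitor-bound.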

Shigella boydii [18] = assay: Activity at Shigella boydii T6PP
[19] = system: Salmonella enterica subsp. enterica serovar Typhimurium; assay: Inhibition of Salmonella typhimurium T6PP using T6P as substrate assessed as fraction of enzyme unbound with compound by measuring ratio of initial velocities of T6P substrate hydrolysis in presence and absence of compound at 1 mM after 5 mins by BioMol green dye based HTS assay; method in brief: as §2
Trehalose-phosphatase [20] = biological target: T1, Trehalose-phosphatase; assay: Reversible competitive inhibition of Brugia malayi T6PP using T6P as substrate by Lineweaver-Burk plot analysis
[21] = compound: O=S(=O)(O)OC[C@H]1O[C@@H](Oc2ccccc2)[C@H](O)[C@@H](O)[C@@H]1O; assay: (§3) Reversible competitive inhibition of Brugia malayi T6PP assessed as Vmax for substrate using T6P as substrate by Lineweaver-Burk plot analysis
[22] = compound: O=S(=O)(O)OC[C@H]1O[C@H](Oc2ccccc2)[C@H](O)[C@@H](O)[C@@H]1O; assay: as §3
[23] = substrate: O=P(O)(O)OC[C@H]1O[C@@H](Oc2ccccc2)[C@H](O)[C@@H](O)[C@@H]1O; assay: Activity at Brugia malayi T6PP
[24] = compound: CCCCCCc1ccc(O[C@H]2O[C@H](COS(=O)(=O)O)[C@@H](O)[C@H](O)[C@H]2O)cc1; assay: (§4) Competitive inhibition of Brugia malayi T6PP assessed as Km for substrate using T6P as substrate by Lineweaver-Burk plot analysis; method in brief: as §1
[25] = compound: O=S(=O)(O)OC[C@H]1O[C@H](OCc2ccccc2)[C@H](O)[C@@H](O)[C@@H]1O; assay: as §4; method in brief: as §1
[26] = compound: CCCCCCCCc1ccc(O[C@@H]2O[C@H](COS(=O)(=O)O)[C@@H](O)[C@H](O)[C@H]2O)cc1; assay: as §4; method in brief: as §1
[27] = compound: CCCCCCCCc1ccc(O[C@H]2O[C@H](COS(=O)(=O)O)[C@@H](O)[C@H](O)[C@H]2O)cc1; assay: as §4; method in brief: as §1
[28] = compound: O=S(=O)(O)OC[C@H]1O[C@@H](Oc2ccccc2)[C@H](O)[C@@H](O)[C@@H]1O; assay: (§5) Reversible competitive inhibition of Brugia malayi T6PP assessed as Km for substrate using T6P as substrate by Lineweaver-Burk plot analysis
[29] = compound: O=S(=O)(O)OC[C@H]1O[C@H](Oc2ccccc2)[C@H](O)[C@@H](O)[C@@H]1O; assay: as §5
[30] = compound: CCCCCCc1ccc(O[C@H]2O[C@H](COS(=O)(=O)O)[C@@H](O)[C@H](O)[C@H]2O)cc1; assay: (§6) Competitive inhibition of Brugia malayi T6PP assessed as Vmax for substrate using T6P as substrate by Lineweaver-Burk plot analysis; method in brief: as §1
[31] = compound: O=S(=O)(O)OC[C@H]1O[C@H](OCc2ccccc2)[C@H](O)[C@@H](O)[C@@H]1O; assay: as §6; method in brief: as §1
[32] = compound: CCCCCCCCc1ccc(O[C@@H]2O[C@H](COS(=O)(=O)O)[C@@H](O)[C@H](O)[C@H]2O)cc1; assay: as §6; method in brief: as §1
[33] = compound: CCCCCCCCc1ccc(O[C@H]2O[C@H](COS(=O)(=O)O)[C@@H](O)[C@H](O)[C@H]2O)cc1; assay: as §6; method in brief: as §1
[34] = substrate: CCCCCCCCc1ccc(O[C@H]2O[C@H](COS(=O)(=O)O)[C@@H](O)[C@H](O)[C@H]2O)cc1; settings: Pseudomonas putida KT2440; 200 uM
[35] = substrate: CCCCCCCCc1ccc(O[C@H]2O[C@H](COS(=O)(=O)O)[C@@H](O)[C@H](O)[C@H]2O)cc1; settings: Pseudomonas putida KT2440; 200 uM; remark: listed apart in the source

In the case of `CCCCCCCCc1ccc(O[C@H]2O[C@H](COS(=O)(=O)O)[C@@H](O)[C@H](O)[C@H]2O)cc1`, the Ki [1] is reported as 56 µM, the Ki [2] is reported as 80 to 84 µM and the Km (Shigella boydii [3]) is reported as 246 µM. It also gave a Vmax (Ascaris suum [4]) of 0.48 µM/s, a Km (Ascaris suum [5]) of 406 µM and a Km [6] of 387 µM. For the same molecule, the Vmax (Shigella boydii [7]) was 0.897 µM/s, the Vmax (Escherichia coli) was 0.0605 µM/s and the Vmax [8] was 0.173 µM/s. For the same molecule, the Vmax [9] was 0.0788 µM/s, the Ki (Trehalose-phosphatase [10]) was 5.3 µM and the Ki [11] was 21 µM.

In the case of `O=P(O)(O)OC[C@H]1O[C@@H](Oc2ccccc2)[C@H](O)[C@@H](O)[C@@H]1O`, the Ratio (Ascaris suum [12]) is reported as 0.98, the kcat (Ascaris suum [13]) is reported as 0.96 ×10⁻² /s and the kcat [14] is reported as 0.41 ×10⁻² /s. The kcat [15] was 0.71 ×10⁻² /s, the Ratio [16] was 0.79 and the Ratio (Shigella boydii [17]) was 0.94. The kcat (Shigella boydii [18]) was 0.71 ×10⁻² /s and the Ratio [19] was 0.77.

For `O=S(=O)(O)OC[C@H]1O[C@H](Oc2ccccc2)[C@H](O)[C@@H](O)[C@@H]1O`, the Ratio (Ascaris suum [12]) was 0.71, the Ratio [16] was 0.42 and the Ratio (Shigella boydii [17]) was 0.76. It also gave a Ki (Trehalose-phosphatase [20]) of 320 µM and a Ratio [19] of 0.64.

B1: Trehalose-phosphatase (Brugia malayi), A8NS89 (protein)
chain: T1 sequence (A8NS89 whole entry)
In the case of B1, the Vmax [21] is reported as 0.57 µM/s, the Vmax [22] is reported as 0.496 µM/s and the kcat [23] is reported as 1.4 ×10⁻² /s. For the same molecule, the Km [24] was 234 µM, the Km [25] was 127 µM and the Km [26] was 156 µM. It also gave a Km [27] of 229 µM, a Km [28] of 126 µM and a Km [29] of 109 µM. It also gave a Vmax [30] of 0.375 µM/s, a Vmax [31] of 0.457 µM/s and a Vmax [32] of 0.584 µM/s. It also gave a Vmax [33] of 0.924 µM/s.

B2: D-glycero-beta-D-manno-heptose-1,7-bisphosphate 7-phosphatase (Pseudomonas putida (strain ATCC 47054 / DSM 6125 / NCIMB 11950 /KT2440)), Q88RS0 (protein)
chain: MKLLILDRDGVINYDSDAYIKTLEEWVPIPGSVDAIAQLSKAGWTVAVATNQSGIARGYYPLATLEAMHARLRALVAEQGGEVGHIVYCPHGPDEGCDCRKPKPGMLRAIAEHYQIGLEGVWFVGDSKGDLEAALAVGAQPVLVKTGKGERTLEKGVPETTLIFDDLAAIARELI
With B2 the Vmax [34] was 0.0175 µM/s and the Vmax [35] was 0.106 µM/s.
